Reference: ChEMBL document CHEMBL3297654, “Synthesis, antimicrobial and cytotoxic activities, and structure-activity relationships of gypsogenin derivatives against human cancer cells” (Eur J Med Chem, 2014)
≈ marks a conversion by molar mass, not a printed value. One block for each compound: values may come before it. Calls of active or inactive are those of the source. The rule behind the calls is not given here.

How the values were obtained:
HL-60 [1] = assay: Antiproliferative activity against human HL60 cells after 24 and 72 hrs by MTT assay; assay type: functional, cell-based
Summary of the method: (§1)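 ATCC human cell lines are kept in RPMI, DMEM or McCoy's 5A with 10–15% heat-inactivated FCS at 37 °C and 5% CO2. They are seeded at 1×10^4–1×10^5 cells/mL in 48-well plates and exposed to 0.5, 10, 20 or 40 µM. Viability is read by MTT (590 nm) at 24 and 72 h. Growth is expressed relative to untreated cells and IC50 is fitted, in triplicate.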

Caco-2 [2] = assay: Antiproliferative activity against human Caco2 cells after 24 and 72 hrs by MTT assay; assay type: functional, cell-based; summary of the method: as §1
HL-60 [3] = assay: Induction of apoptosis in human HL60 cells at 20 uM after 48 hrs by Hoechst 33258/propidium iodide staining based phase contrast microscopic analysis; assay type: functional
Summary of the method: (§2)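 Cells in 48-well plates treated with 0.5, 10, 20 or 40 µM for 24 and 48 h. Values are read at 48 h, 20 µM for test agents and 0.5 µM for controls. Staining is Hoechst 33258/propidium iodide double staining with fluorescence microscopy. Blue nuclei are viable or early-to-mid apoptotic, and pink nuclei are late apoptotic or necrotic. Apoptosis and necrosis are scored from chromatin condensation as % of cells. Cells are grown at 37 °C in 5% CO2 in RPMI, DMEM or McCoy's 5A with 10–15% heat-inactivated FCS.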

Bacillus thuringiensis [4] = assay: Antimicrobial activity against Bacillus thuringiensis for 24 hrs by microdillution method; assay type: functional
Summary of the method: (§3)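 Broth microdilution. Compound is dissolved in DMSO (2 mg/mL) and diluted in Mueller Hinton broth as two-fold serial dilutions from 256 to 0.125 µg/mL. Bacteria are pre-grown in nutrient broth at 30 °C, and the final inoculum is about 10^6 cfu/mL. Tests are incubated 37 °C for 24 h. MIC is the lowest concentration giving complete inhibition. Streptomycin is the positive control.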

Enterococcus faecalis = assay: Antimicrobial activity against Enterococcus faecalis ATCC 29212 assessed as zone of inhibition at 30 uL for 24 hrs at 37 degC by disk diffusion test; assay type: functional, organism-based
Summary of the method: (§4)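 Compound (30 µL of a fresh 1000 µg/mL DMSO stock) goes into a 6 mm well cut in Mueller Hinton agar inoculated with 0.1 mL broth culture adjusted to 0.5 McFarland (about 1×10^8 cells/mL). Plates are incubated 24 h at 37 °C, then zone of inhibition diameter is measured in mm.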

HT-29 [5] = assay: Induction of necrosis in human HT-29 cells at 20 uM after 48 hrs by Hoechst 33258/propidium iodide staining based phase contrast microscopic analysis; assay type: functional; summary of the method: as §2
MCF7 [6] = assay: Induction of apoptosis in human MCF7 cells at 20 uM after 48 hrs by Hoechst 33258/propidium iodide staining based phase contrast microscopic analysis; assay type: functional; summary of the method: as §2
Micrococcus luteus = assay: Antimicrobial activity against Micrococcus luteus ATCC 9341 assessed as zone of inhibition at 30 uL for 24 hrs at 30 degC by disk diffusion test; assay type: functional, organism-based
Summary of the method: (§5)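 Agar well diffusion on Mueller Hinton agar seeded with 0.1 mL broth culture (18–24 h), adjusted to 0.5 McFarland (about 1×10^8 bacteria or 1×10^6 yeast cells/mL). A 6 mm well is filled with 30 µL of compound from a fresh 1000 µg/mL DMSO stock. Plates are held at 30 °C for 24 h and inhibition zone diameter is read in mm.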

HeLa [7] = assay: Induction of necrosis in human HeLa cells at 20 uM after 48 hrs by Hoechst 33258/propidium iodide staining based phase contrast microscopic analysis; assay type: functional; summary of the method: as §2
MCF7 [8] = assay: Antiproliferative activity against human MCF7 cells after 24 and 72 hrs by MTT assay; assay type: functional, cell-based; summary of the method: as §1
SAOS-2 [9] = assay: Induction of apoptosis in human Saos2 cells at 20 uM after 48 hrs by Hoechst 33258/propidium iodide staining based phase contrast microscopic analysis; assay type: functional; summary of the method: as §2
Cyberlindnera jadinii = assay: Antimicrobial activity against Candida utilis ATCC 9950 assessed as zone of inhibition at 30 uL for 24 hrs at 30 degC by disk diffusion test; assay type: functional, organism-based; summary of the method: as §5
Klebsiella pneumoniae = assay: Antimicrobial activity against Klebsiella pneumoniae ATCC 13882 assessed as zone of inhibition at 30 uL for 24 hrs at 37 degC by disk diffusion test; assay type: functional, organism-based; summary of the method: as §4
Caco-2 [10] = assay: Induction of apoptosis in human Caco2 cells at 20 uM after 48 hrs by Hoechst 33258/propidium iodide staining based phase contrast microscopic analysis; assay type: functional; summary of the method: as §2
Bacillus thuringiensis [11] = assay: Antimicrobial activity against Bacillus thuringiensis assessed as zone of inhibition at 30 uL for 24 hrs at 30 degC by disk diffusion test; assay type: functional; summary of the method: as §5
Escherichia coli = assay: Antimicrobial activity against Escherichia coli ATCC 25922 assessed as zone of inhibition at 30 uL for 24 hrs at 37 degC by disk diffusion test; assay type: functional, organism-based; summary of the method: as §4
HL-60 [12] = assay: Induction of necrosis in human HL60 cells at 20 uM after 48 hrs by Hoechst 33258/propidium iodide staining based phase contrast microscopic analysis; assay type: functional; summary of the method: as §2
Staphylococcus aureus = assay: Antimicrobial activity against Staphylococcus aureus ATCC 25923 assessed as zone of inhibition at 30 uL for 24 hrs at 37 degC by disk diffusion test; assay type: functional, organism-based; summary of the method: as §4
Candida albicans = assay: Antimicrobial activity against Candida albicans ATCC 10231 assessed as zone of inhibition at 30 uL for 24 hrs at 30 degC by disk diffusion test; assay type: functional, organism-based; summary of the method: as §5
Nakaseomyces glabratus = assay: Antimicrobial activity against Candida glabrata assessed as zone of inhibition at 30 uL for 24 hrs at 30 degC by disk diffusion test; assay type: functional, organism-based; summary of the method: as §5
Saccharomyces cerevisiae = assay: Antimicrobial activity against Saccharomyces cerevisiae ATCC 9763 assessed as zone of inhibition at 30 uL for 24 hrs at 30 degC by disk diffusion test; assay type: functional, organism-based; summary of the method: as §5
Bacillus cereus [13] = assay: Antimicrobial activity against Bacillus cereus ATCC 11778 for 24 hrs by microdillution method; assay type: functional; summary of the method: as §3
HT-29 [14] = assay: Antiproliferative activity against human HT-29 cells after 24 and 72 hrs by MTT assay; assay type: functional, cell-based; summary of the method: as §1
SAOS-2 [15] = assay: Induction of necrosis in human Saos2 cells at 20 uM after 48 hrs by Hoechst 33258/propidium iodide staining based […] microscopic analysis; assay type: functional; summary of the method: as §2
Bacillus cereus [16] = assay: Antimicrobial activity against Bacillus cereus ATCC 11778 assessed as zone of inhibition at 30 uL for 24 hrs at 30 degC by disk diffusion test; assay type: functional; summary of the method: as §5
Bacillus subtilis [17] = assay: Antimicrobial activity against Bacillus subtilis ATCC 6633 for 24 hrs by microdillution method; assay type: functional; summary of the method: as §3
Bacillus subtilis [18] = assay: Antimicrobial activity against Bacillus subtilis ATCC 6633 assessed as zone of inhibition at 30 uL for 24 hrs at 30 degC by disk diffusion test; assay type: functional; summary of the method: as §5
Caco-2 [19] = assay: Induction of necrosis in human Caco2 cells at 20 uM after 48 hrs by Hoechst 33258/propidium iodide staining based phase contrast microscopic analysis; assay type: functional; summary of the method: as §2
Proteus vulgaris = assay: Antimicrobial activity against Proteus vulgaris ATCC 33420 assessed as zone of inhibition at 30 uL for 24 hrs at 37 degC by disk diffusion test; assay type: functional, organism-based; summary of the method: as §4
MCF7 [20] = assay: Induction of necrosis in human MCF7 cells at 20 uM after 48 hrs by Hoechst 33258/propidium iodide staining based phase contrast microscopic analysis; assay type: functional; summary of the method: as §2
[21] = Antiproliferative activity against human Saos2 cells after 24 and 72 hrs by MTT assay; assay type: functional, cell-based; settings: SAOS-2; summary of the method: as §1
Salmonella typhimurium = assay: Antimicrobial activity against Salmonella typhimurium ATCC 14028 assessed as zone of inhibition at 30 uL for 24 hrs at 37 degC by disk diffusion test; assay type: functional, organism-based; settings: Salmonella enterica subsp. enterica serovar Typhimurium; summary of the method: as §4
HeLa [22] = assay: Induction of apoptosis in human HeLa cells at 20 uM after 48 hrs by Hoechst 33258/propidium iodide staining based phase contrast microscopic analysis; assay type: functional; summary of the method: as §2
HeLa [23] = assay: Antiproliferative activity against human HeLa cells after 24 and 72 hrs by MTT assay; assay type: functional, cell-based; summary of the method: as §1
[24] = test system: Staphylococcus epidermidis; assay: Antimicrobial activity against Staphylococcus epidermidis ATCC 12228 assessed as zone of inhibition at 30 uL for 24 hrs at 37 degC by disk diffusion test; assay type: functional, organism-based; summary of the method: as §4
Candida tropicalis = assay: Antimicrobial activity against Candida tropicalis assessed as zone of inhibition at 30 uL for 24 hrs at 30 degC by disk diffusion test; assay type: functional, organism-based; summary of the method: as §5
HT-29 [25] = assay: Induction of apoptosis in human HT-29 cells at 20 uM after 48 hrs by Hoechst 33258/propidium iodide staining based phase contrast microscopic analysis; assay type: functional; summary of the method: as §2
Pseudomonas aeruginosa = assay: Antimicrobial activity against Pseudomonas aeruginosa ATCC 35032 assessed as zone of inhibition at 30 uL for 24 hrs at 37 degC by disk diffusion test; assay type: functional, organism-based; summary of the method: as §4

IC50 (HL-60 [1]): 6.21 µM | IC50 (Caco-2 [2]): 36.5 µM | MIC (Bacillus thuringiensis [4]): inactive | IC50 (MCF7 [8]): 6.05 µM | MIC (Bacillus cereus [13]): inactive | IC50 (HT-29 [14]): 15 µM | MIC (Bacillus subtilis [17]): inactive | IC50 (HeLa [23]): 23.6 µM
Structure (SMILES): CC1(C)CC[C@]2(C(=O)OCc3ccccc3)CC[C@]3(C)C(=CC[C@@H]4[C@@]5(C)CC[C@H](O)[C@@](C)(/C=N/NC(N)=S)[C@@H]5CC[C@]43C)[C@@H]2C1
Activity (HL-60 [3]): 2% | diameter of the inhibition zone (DIZ) (Enterococcus faecalis): inactive | Activity (HT-29 [5]): 32% | Activity (MCF7 [6]): 4% | diameter of the inhibition zone (DIZ) (Micrococcus luteus): inactive | Activity (HeLa [7]): 55% | Activity (SAOS-2 [9]): 5% | diameter of the inhibition zone (DIZ) (Cyberlindnera jadinii): inactive | diameter of the inhibition zone (DIZ) (Klebsiella pneumoniae): inactive | Activity (Caco-2 [10]): 4% | diameter of the inhibition zone (DIZ) (Bacillus thuringiensis [11]): inactive | diameter of the inhibition zone (DIZ) (Escherichia coli): inactive | Activity (HL-60 [12]): 64% | diameter of the inhibition zone (DIZ) (Staphylococcus aureus): inactive | diameter of the inhibition zone (DIZ) (Candida albicans): inactive | diameter of the inhibition zone (DIZ) (Nakaseomyces glabratus): inactive | diameter of the inhibition zone (DIZ) (Saccharomyces cerevisiae): inactive | Activity (SAOS-2 [15]): 41% | diameter of the inhibition zone (DIZ) (Bacillus cereus [16]): inactive | diameter of the inhibition zone (DIZ) (Bacillus subtilis [18]): inactive | Activity (Caco-2 [19]): 48% | diameter of the inhibition zone (DIZ) (Proteus vulgaris): inactive | Activity (MCF7 [20]): 63% | IC50 [21]: 6.97 µM | diameter of the inhibition zone (DIZ) (Salmonella typhimurium): inactive | Activity (HeLa [22]): 5% | diameter of the inhibition zone (DIZ) [24]: inactive | diameter of the inhibition zone (DIZ) (Candida tropicalis): inactive | Activity (HT-29 [25]): 2% | diameter of the inhibition zone (DIZ) (Pseudomonas aeruginosa): inactive

MIC (Bacillus thuringiensis [4]): 64 µg/mL (≈ 110 µM) | MIC (Bacillus cereus [13]; ATCC 11778, 24 h): 64 µg/mL (≈ 110 µM) | MIC (Bacillus subtilis [17]; ATCC 6633, 24 h): 64 µg/mL (≈ 110 µM)
Structure (SMILES): CN[C@@H]1[C@H](O[C@H]2[C@H](O[C@H]3[C@H](O)[C@@H](O)[C@H](N=C(N)N)[C@@H](O)[C@@H]3N=C(N)N)O[C@@H](C)[C@]2(O)C=O)O[C@@H](CO)[C@H](O)[C@H]1O [STREPTOMYCIN]
